Assay: Cytotoxicity against C57BL/6 mouse neutrophils assessed as cell viability at 100 uM after 2 hrs by lactate dehydrogenase assay relative to control
Assay type: toxicity, Neutrophil
Settings: read-out: Activity
Outline: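 Bone-marrow neutrophils from C57BL/6 mice, Percoll-purified (65%/72% interface, ~85-90% purity), plated at 1 × 10^5 cells/well; fresh medium with or without Tween 20 (3%) or compound (0.01−100 μM), quadruplicate; 2 h incubation. LDH released into supernatant measured, 20−30 min at room temperature, stopped with 1 N HCl; absorbance 490 nm minus 690 nm background.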

## COC(=O)c1cc(O)c(O)c(O)c1 [GALLIC ACID METHYL ESTER]
  viability at 2 h, 100 µM: ≥ 92%
